The values that follow come from ChEMBL document CHEMBL4007443, “Discovery of Potent Human Glutaminyl Cyclase Inhibitors as Anti-Alzheimer's Agents Based on Rational Design” (J Med Chem, 2017).

The target of data set [1] is Glutaminyl-peptide cyclotransferase (Mus musculus, UniProt Q9CYK2). Put plainly: Inhibition of mouse glutaminyl cyclase assessed as reduction in conversion of H-Gln-AMC hydrobromide to pGlu-AMC preincubated with substrate for 10 mins followed by enzyme addition by pGAPase coupled fluorometry.
Data set [2] can be described thus: Cytotoxicity against mouse HT22 cells assessed as cell viability at 10 uM after 18 hrs by MTT assay. Type of data set: cell-based, HT-22. To be noted: read-out: Activity. The procedure, abridged:
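HT-22 mouse hippocampal cells grown in DMEM with 10% FBS at 37 °C, 5% CO2. Cells seeded at 5000/well the day before and exposed to compound at 10 µM for 18 h at 37 °C. MTT added for 3 h, formazan dissolved in DMSO, absorbance read at 570 nm. Viability expressed relative to vehicle control (100%).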
On the technique in general: Formazan colour is commonly taken as a measure of viable cells.

For data set [3], the system named is Mus musculus. Nature of the data set: Antialzheimer activity in human amyloid beta (3 to 40) induced acute ICR mouse Alzheimer's disease mouse model assessed as inhibition of amyloid beta (N3pE to 40) formation in brain at 10 mM, icv by sandwich ELISA. Type of data set: functional. The method, boiled down: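 Acute model: male ICR mice, 5 weeks old (25 g, n = 4), anaesthetized and given 5 µg human Aβ3-40 in 5 µL PBS by stereotaxic injection into deep cortex/hippocampus (AP -2.0, ML 1.2, DV 1.0 mm from bregma). Inhibitor given by the same intracerebral route or i.p. Brain extracts taken next day; Aβ N3pE-40 quantified by sandwich ELISA. Percent inhibition is relative to vehicle; one-way ANOVA with Bonferroni.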
Background: In an ELISA, binding on a coated surface is turned into a signal by an enzyme label.

The nature of data set [4]: Stability in mouse liver microsomes assessed as compound remaining after 30 mins. Format: ADME, microsome. To be noted: read-out: Stability. A general note: Liver microsomes are a subcellular fraction often used to study metabolism.
Data set [5] deals with Mus musculus. Put plainly: Cognition enhancement activity in 5XFAD Alzheimer's disease mouse model assessed as increase in duration of time spent in target quadrant administered intraperitoneally starting from 19 to 34 weeks of age by Morris water maze test. Type of data set: functional. The method, boiled down:
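Male 5XFAD mice (n = 6 vehicle, n = 6 treated) received the compound i.p. from 19 weeks of age for 3 months, housed singly on a 12:12 h light cycle. Morris water maze: four hidden-platform training trials per day for 5 days, scoring escape latency. Probe trial 24 h later with the platform removed, scoring time in the target quadrant.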

Data set [6] deals with Mus musculus. Nature of the data set: Toxicity in APP/PS1 transgenic Alzheimer's disease mouse model administered via icv for 3 weeks. To be noted: in vivo, icv_or_intrathecal, 504 h.
Data set [7] is filed under the species Mus musculus. Nature of the data set: animal or person. As to conditions: ICR, ip, read-out: INH.
The species entered for data set [8] is Mus musculus. As to conditions: ICR, 25 mg/kg.

The IC50 is the concentration needed to halve the response being measured.

Activity calls are given as the source filed them. No cut-off for these calls is given here.

Glutaminyl-peptide cyclotransferase, sequence (Q9CYK2 whole entry): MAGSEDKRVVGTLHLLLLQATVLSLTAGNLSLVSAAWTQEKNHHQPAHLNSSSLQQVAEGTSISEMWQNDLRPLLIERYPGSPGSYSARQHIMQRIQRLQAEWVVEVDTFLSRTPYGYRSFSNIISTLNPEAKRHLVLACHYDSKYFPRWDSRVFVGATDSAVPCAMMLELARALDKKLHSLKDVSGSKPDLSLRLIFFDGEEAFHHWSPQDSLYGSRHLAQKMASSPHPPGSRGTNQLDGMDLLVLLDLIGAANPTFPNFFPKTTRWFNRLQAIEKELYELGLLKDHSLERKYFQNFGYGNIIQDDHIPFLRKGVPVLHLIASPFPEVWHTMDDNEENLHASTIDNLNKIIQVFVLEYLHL

As for `COc1cc(NC(=S)NCCCn2cncc2C)ccc1OCCCCc1ccnc(N)c1`, in data set [1], the IC50 is 12.6 nM. Moreover, in data set [2], the viability at 18 h, 10 µM worked out at 100%. In addition, in the data set on Mus musculus [3], the “inhibition (INH)” value stood at 66.1%. For the same molecule, in data set [4], the remaining at 0.5 h is 50%. Further, the result in the data set on Mus musculus [5] was Active. The Activity result in the data set on Mus musculus [6] is reported as “Non-Toxic”. Also, the inhibition in vivo at 25 mg/kg in the data set listed under Mus musculus [7] is 54.7%.
For `COc1cc(NC(=S)NCCCn2cncc2C)ccc1OCCCCNc1ncccn1`, in data set [2], the viability at 18 h, 10 µM was found to be 100%. In addition, the “inhibition (INH)” value in the data set with Mus musculus [3] is reported as 27.3%.
In the case of `COc1cc(NC(=S)NCCCn2cncc2C)ccc1OCCN1CCNCC1`, the viability at 18 h, 10 µM in data set [2] came to 100%. Besides, in the data set with Mus musculus [3], the “inhibition (INH)” value is 77.2%. In addition, the inhibition in vivo at 25 mg/kg in the data set filed under Mus musculus [7] turned out to be 3.6%.
As to `COc1cc(NC(=S)NCCCn2cncc2C)ccc1OCCC1CCN(C)CC1`, in data set [2], the viability at 18 h, 10 µM was determined as 100%. In addition, the “inhibition (INH)” value in the data set with Mus musculus [3] is reported as 18.7%.
For `COc1cc(NC(=S)NCCCn2cncc2C)ccc1OCCc1ccnc(N)c1`, in that order: 100% and 38%.
As to `COc1cc(NC(=S)NCCCn2cncc2C)ccc1OCCCN`, the viability at 18 h, 10 µM in data set [2] turned out to be 100%. In addition, the “inhibition (INH)” value with Mus musculus [3] was 64.6%. The inhibition result in the data set filed under Mus musculus [8] is “inactive”.
Consider `COc1ccc(NC(=S)NCCCn2cncc2C)cc1OC`, for which the IC50 in data set [1] amounted to 21.5 nM. Also, the viability at 18 h, 10 µM in data set [2] came to 100%. The “inhibition (INH)” value in the data set on Mus musculus [3] was 41.6%. For the same molecule, the inhibition entry in the data set filed under Mus musculus [8] was “inactive”.
As to `COc1cc(NC(=S)NCCCn2cncc2C)ccc1OCCCCN(C)C`, the viability at 18 h, 10 µM in data set [2] was 100%. The “inhibition (INH)” value in the data set with Mus musculus [3] is given as 35.7%.
On to `COc1cc(NC(=S)NCCCn2cncc2C)ccc1OCCCCN1CCNCC1`, for which the viability at 18 h, 10 µM in data set [2] was determined as 100%. Also, the “inhibition (INH)” value with Mus musculus [3] worked out at 29.2%.
